Laboratory results from ChEMBL document CHEMBL1148289, “Computer-aided design, synthesis, and anti-HIV-1 activity in vitro of 2-alkylamino-6-[1-(2,6-difluorophenyl)alkyl]-3,4-dihydro-5-alkylpyrimidin-4(3H)-ones as novel potent non-nucleoside reverse transcriptase inhibitors, also active against the Y181C variant” (J Med Chem, 2004).

Key:
MT4 [1] = experiment: Effective dose required to achieve protection of MT-4 cells from Y181C HIV-1 induced cytopathogenicity; format: functional, cell-based; conditions: Homo sapiens
Procedure, shortened: (§1)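 MT-4 cells (1 × 10^4/well) in RPMI 1640 with 10% FCS, infected with 100 CCID50 of HIV-1 (IIIB wild type or Y181C), compounds from DMSO stock diluted in medium at various concentrations. After 4 days at 37 °C, viable cells counted by MTT. EC50 is the dose giving 50% protection from virus cytopathicity. Mean of at least two experiments.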

MT4 [2] = experiment: Effective dose required to achieve protection of MT-4 cells from wild type IIIB HIV-1 induced cytopathogenicity; format: functional, cell-based; conditions: Homo sapiens; procedure, shortened: as §1
MT4 [3] = experiment: Effective dose required to achieve protection of MT-4 cells from HIV-1 induced cytopathogenicity; format: functional, cell-based; conditions: Homo sapiens
Procedure, shortened: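 MT-4 cells (RPMI 1640, 10% FCS, 37 °C, 5% CO2), 1 × 10^4 per well, were infected with 100 CCID50 of HIV-1 IIIB in the presence of graded compound concentrations. Compounds came from 200 mM DMSO stocks diluted into medium. After 4 days at 37 °C, viable cells were counted by MTT. The value is the dose giving 50% protection, as a mean of at least two experiments.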

[4] = molecular target: Human immunodeficiency virus type 1 reverse transcriptase (Human immunodeficiency virus 1, UniProt Q72547); experiment: Inhibitory concentration required to inhibit the HIV-1 reverse transcriptase activity
Procedure, shortened: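 Purified recombinant HIV-1 RT, RNA-dependent polymerase activity. Template/primer poly(rC)-oligo(dG)12–18 at 0.5 OD260 unit/mL, with [3H]dGTP. Incubated 30 min at 37 °C, then acid-insoluble radioactivity counted on glass fiber filters. IC50 is the dose halving activity. Mean of at least two experiments.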

[5] = Ratio of CC50 to that EC50 in mock infected cells; format: functional
Procedure, shortened: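 Selectivity index is the ratio of CC50 (mock-infected MT-4 viability, MTT, 4 days) to EC50 (protection of HIV-1 IIIB-infected MT-4 cells, MTT, 4 days), both from parallel assays.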

MT4 [6] = experiment: Cytotoxic concentration required to reduce the viability of mock-infected MT-4 cells; format: functional; conditions: Homo sapiens
Procedure, shortened: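 Mock-infected MT-4 cells, 1 × 10^4 per well, were exposed to graded compound concentrations in parallel with the antiviral assay. Compounds came from 200 mM DMSO stocks diluted into medium. After 4 days at 37 °C, viability was measured by MTT. The value is the dose reducing viability by 50%, as a mean of at least two experiments.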

[7] = Ratio of wild type IIIB to that of Y181C HIV-1 induced cytopathogenicity; format: functional

Cc1c(C(C)c2c(F)cccc2F)nc(NC2CCCC2)[nH]c1=O (stereo not drawn)
EC50 (MT4 [1]): 160 nM
EC50 (MT4 [2]): 30 nM
EC50 (MT4 [3]): 20 nM
IC50 [4]: 35 nM
Selectivity index [5]: 4500
CC50 (MT4 [6]): 90000 nM
Ratio [7]: 5.3

Cc1c(C(C)c2c(F)cccc2F)nc(SC2CCCC2)[nH]c1=O (stereo not drawn)
EC50 (MT4 [1]): 200 nM
EC50 (MT4 [2]): 15 nM
EC50 (MT4 [3]): 6 nM
Selectivity index [5]: >33333
CC50 (MT4 [6]): > 200000 nM
Ratio [7]: 13

O=C1Nc2ccc(Cl)cc2[C@@](C#CC2CC2)(C(F)(F)F)O1
Ratio [7]: 6

O=c1cc(Cc2c(F)cccc2F)nc(NC2CCCC2)[nH]1
EC50 (MT4 [3]): 90 nM
IC50 [4]: 70 nM
Selectivity index [5]: >2222
CC50 (MT4 [6]): > 200000 nM

O=c1cc(Cc2c(F)cccc2F)nc(SC2CCCC2)[nH]1
Selectivity index [5]: >2500
CC50 (MT4 [6]): > 200000 nM

Cc1ccnc2c1NC(=O)c1cccnc1N2C1CC1 [NEVIRAPINE]
EC50 (MT4 [1]): > 30000 nM
Ratio [7]: > 81

CCOCn1c(Cc2ccccc2)c(C(C)C)c(=O)[nH]c1=O [EMIVIRINE]
Selectivity index [5]: 6666
CC50 (MT4 [6]): 200000 nM

Cc1c(Cc2c(F)cccc2F)nc(NC2CCCC2)[nH]c1=O
EC50 (MT4 [3]): 20 nM
IC50 [4]: 30 nM
Selectivity index [5]: >10000
CC50 (MT4 [6]): > 200000 nM

CC(c1cc(=O)[nH]c(NC2CCCC2)n1)c1c(F)cccc1F (stereo not drawn)
EC50 (MT4 [3]): 30 nM
IC50 [4]: 40 nM
Selectivity index [5]: 3500
CC50 (MT4 [6]): 76000 nM

Cc1c(Cc2c(F)cccc2F)nc(SC2CCCC2)[nH]c1=O
Selectivity index [5]: > 2500
CC50 (MT4 [6]): > 200000 nM

CC(c1cc(=O)[nH]c(SC2CCCC2)n1)c1c(F)cccc1F (stereo not drawn)
EC50 (MT4 [3]): 30 nM
IC50 [4]: 30 nM
Selectivity index [5]: >6666
CC50 (MT4 [6]): > 200000 nM
